Measurements published in ChEMBL document CHEMBL3758140, “Exploring the role of chloro and methyl substitutions in 2-phenylthiomethyl-benzoindole derivatives for 5-LOX enzyme inhibition” (Eur J Med Chem, 2016).
Activity calls are given as the source filed them. The calls are words filed in the database; no cut-off is given here.

What follows are compounds tested against T1, Polyunsaturated fatty acid 5-lipoxygenase (Homo sapiens, UniProt P09917) (assay: Inhibition of 5-LOX in human intact polymorphonuclear leukocytes preincubated for 15 mins with CaCl2, A23187 measured after 10 mins by HPLC analysis).
T1 sequence (P09917 whole entry): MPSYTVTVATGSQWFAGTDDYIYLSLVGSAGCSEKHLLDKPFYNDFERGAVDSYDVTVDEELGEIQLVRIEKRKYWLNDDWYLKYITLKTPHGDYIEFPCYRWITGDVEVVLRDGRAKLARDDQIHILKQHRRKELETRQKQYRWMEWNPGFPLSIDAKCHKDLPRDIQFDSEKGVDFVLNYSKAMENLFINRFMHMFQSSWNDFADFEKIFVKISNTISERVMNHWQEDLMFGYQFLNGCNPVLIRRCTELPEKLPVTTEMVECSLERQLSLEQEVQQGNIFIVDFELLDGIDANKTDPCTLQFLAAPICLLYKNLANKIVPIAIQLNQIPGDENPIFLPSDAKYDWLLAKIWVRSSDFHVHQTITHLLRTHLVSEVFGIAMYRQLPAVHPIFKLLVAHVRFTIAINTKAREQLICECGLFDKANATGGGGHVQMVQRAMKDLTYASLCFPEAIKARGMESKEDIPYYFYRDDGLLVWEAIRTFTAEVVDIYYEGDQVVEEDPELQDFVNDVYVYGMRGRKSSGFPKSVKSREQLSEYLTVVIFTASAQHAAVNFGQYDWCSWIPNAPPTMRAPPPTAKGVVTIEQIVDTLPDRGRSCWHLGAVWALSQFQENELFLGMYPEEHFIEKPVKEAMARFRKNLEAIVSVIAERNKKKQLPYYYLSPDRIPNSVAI
In short: (§1)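 Human PMNL isolated from blood of healthy adult donors. 5 × 10⁶ cells in 1 ml PG buffer preincubated with compound for 15 min at 37 °C, then stimulated with 1 mM CaCl₂ plus 2.5 µM A23187. After 10 min at 37 °C, stopped with methanol, centrifuged, and supernatant products analyzed by HPLC. Mean ± S.E.M., n = 3–4.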

| Compound | IC50 [nM] |
| --- | --- |
| CCOC(=O)c1c(CSc2ccc(Cl)c(Cl)c2)[nH]c2c1cc(O)c1ccccc12 | 237 |
| CCOC(=O)c1c(CSc2ccccc2Cl)[nH]c2c1cc(O)c1ccccc12 | 182 |
| CCOC(=O)c1c(CSc2c(C)cc(C)cc2C)[nH]c2c1cc(O)c1ccccc12 | 370 |
| CCOC(=O)c1c(CSc2cccc(Cl)c2Cl)[nH]c2c1cc(O)c1ccccc12 | 657 |
| CCOC(=O)c1c(CSc2ccccc2C)[nH]c2c1cc(O)c1ccccc12 | 255 |
| CCOC(=O)c1c(CSc2cc(Cl)cc(Cl)c2)[nH]c2c1cc(O)c1ccccc12 | 240 |
| CCOC(=O)c1c(CSc2c(C)cccc2C)[nH]c2c1cc(O)c1ccccc12 | 170 |
| CCOC(=O)c1c(CSc2ccccc2Cl)n(C)c2c1cc(O)c1ccccc12 | > 10000 |
| CCOC(=O)c1c(CSc2c(Cl)cccc2Cl)[nH]c2c1cc(O)c1ccccc12 | 190 |
| CCOC(=O)c1c(CSc2ccccc2Cl)n(C)c2c1cc(OC)c1ccccc12 | > 10000 |
| CCOC(=O)c1c(CSc2ccccc2Cl)n(CC)c2c1cc(OCC)c1ccccc12 | > 10000 |
| CCOC(=O)c1c(CSc2cc(C)cc(C)c2)[nH]c2c1cc(O)c1ccccc12 | 290 |
| CCOC(=O)c1c(CSc2ccccc2Cl)[nH]c2c1cc(OCC)c1ccccc12 | 1260 |
| CCOC(=O)c1c(CSc2ccccc2Cl)[nH]c2c1cc(OC)c1ccccc12 | 1150 |
| CCOC(=O)c1c(CSc2cccc(Cl)c2)[nH]c2c1cc(O)c1ccccc12 | 257 |

What follows are compounds tested against T2, Polyunsaturated fatty acid 5-lipoxygenase (Homo sapiens) (UniProt P09917) (assay: Inhibition of human recombinant 5-LOX expressed in Escherichia coli BL21 using arachidonic acid as substrate assessed as remaining enzyme activity by measuring LTB4 formation at 1 uM preincubated for 15 mins measured after 10 mins by HPLC analysis).
T2 sequence (whole entry): T1 sequence (P09917 whole entry)
In short: (§2)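 Human recombinant 5-LOX expressed in E. coli BL21 (pT3-5LO) at 37 °C, purified, and used immediately. 0.5 µg enzyme in PBS/EDTA preincubated with compound for 15 min at 4 °C, then prewarmed 30 s at 37 °C. Reaction started with 2 mM CaCl₂ plus 20 µM arachidonic acid, run 10 min at 37 °C, and metabolites analyzed by HPLC. Mean ± S.E.M., n = 3–4.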

| Compound | Activity [%] |
| --- | --- |
| CCOC(=O)c1c(CSc2cccc(Cl)c2Cl)[nH]c2c1cc(O)c1ccccc12 | 72 |
| CCOC(=O)c1c(CSc2c(C)cccc2C)[nH]c2c1cc(O)c1ccccc12 | 65.9 |
| CCOC(=O)c1c(CSc2cc(C)cc(C)c2)[nH]c2c1cc(O)c1ccccc12 | 63 |
| CCOC(=O)c1c(CSc2cccc(Cl)c2)[nH]c2c1cc(O)c1ccccc12 | 63.8 |

The compounds below were run on Mus musculus (assay: Antiinflammatory activity in ICR mouse assessed as reduction in carrageenan-induced paw oedema volume at 20 mg/kg, ip administered 30 mins before carrageenan challenge measured after 0 to 6 hrs by hydroplethysmometer).
Assay type: functional
Parameters: scale not given: the % may be the effect or the level left
In short: (§3)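 Male ICR mice, 8 weeks, housed 5 per cage with 12:12 h light:dark cycle, 22 ± 1 °C, 60 ± 10% humidity, acclimatized at least 1 week. Compounds given i.p. (1–4 mg/kg; zileuton reference 20 mg/kg) 30 min before intraplantar carrageenan. Hind paw volume increase (oedema) followed for 6 h versus vehicle-treated group. Mean ± SEM, n = 6–8 per group.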

| Compound | Activity [%] |
| --- | --- |
| CC(c1cc2ccccc2s1)N(O)C(N)=O (configuration not stated) [ZILEUTON] | 38.2 |

Each compound was assayed against T2, Polyunsaturated fatty acid 5-lipoxygenase (Homo sapiens) (assay: Inhibition of human recombinant 5-LOX expressed in Escherichia coli BL21 using arachidonic acid as substrate assessed as remaining enzyme activity by measuring LTB4 formation at 10 uM preincubated for 15 mins measured after 10 mins by HPLC analysis).
In short: as §2

| Compound | Activity [%] |
| --- | --- |
| CCOC(=O)c1c(CSc2ccccc2Cl)n(C)c2c1cc(O)c1ccccc12 | 81.4 |
| CCOC(=O)c1c(CSc2ccccc2Cl)n(C)c2c1cc(OC)c1ccccc12 | 98.7 |
| CCOC(=O)c1c(CSc2ccccc2Cl)n(CC)c2c1cc(OCC)c1ccccc12 | 99.4 |

The compounds below were run against T3, Prostaglandin E synthase (Homo sapiens, UniProt O14684) (assay: Inhibition of IL-1beta-activated m-PGES-1 in microsome of human A549 cells assessed as PGE2 formation preincubated for 15 mins followed by PGH2 addition measured after 1 min by RP-HPLC analysis).
T3 sequence (O14684 whole entry): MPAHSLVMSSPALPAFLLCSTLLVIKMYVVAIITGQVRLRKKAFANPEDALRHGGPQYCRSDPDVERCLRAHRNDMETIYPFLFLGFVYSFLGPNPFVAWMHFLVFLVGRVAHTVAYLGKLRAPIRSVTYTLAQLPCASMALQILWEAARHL
Assay type: cell-based
In short: (§4)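 Microsomes from A549 cells prepared by sonication and differential centrifugation (10,000 g, then 174,000 g), stored at −80 °C. Diluted in 0.1 M potassium phosphate pH 7.4 with 2.5 mM glutathione and preincubated with compound (DMSO vehicle, 1% final) 15 min at 4 °C. Started with 20 µM PGH₂ (final), run 1 min at 4 °C, stopped with FeCl₂/citric acid plus 11β-PGE₂ internal standard. PGE₂ isolated by C18 SPE and quantified by RP-HPLC with UV at 195 nm. IC50 from three determinations at 0.1, 1 and 10 µM.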

| Compound | IC50 [nM] |
| --- | --- |
| CCOC(=O)c1c(CSc2c(C)cc(C)cc2C)[nH]c2c1cc(O)c1ccccc12 | 1930 |
| CCOC(=O)c1c(CSc2cc(Cl)cc(Cl)c2)[nH]c2c1cc(O)c1ccccc12 | 13800 |
| CCOC(=O)c1c(CSc2c(Cl)cccc2Cl)[nH]c2c1cc(O)c1ccccc12 | 1330 |

The compounds below were run against T2, Polyunsaturated fatty acid 5-lipoxygenase (Homo sapiens) (assay: Inhibition of 5-LOX in human intact polymorphonuclear leukocytes assessed as remaining enzyme activity at 10 uM preincubated for 15 mins with CaCl2, A23187 measured after 10 mins by HPLC analysis).
In short: as §1

| Compound | Activity [%] |
| --- | --- |
| CCOC(=O)c1c(CSc2ccccc2Cl)n(C)c2c1cc(O)c1ccccc12 | 61.9 |
| CCOC(=O)c1c(CSc2ccccc2Cl)n(C)c2c1cc(OC)c1ccccc12 | 97.6 |
| CCOC(=O)c1c(CSc2ccccc2Cl)n(CC)c2c1cc(OCC)c1ccccc12 | 95.5 |

These compounds were tested on Mus musculus (assay: Antiinflammatory activity in ICR mouse assessed as reduction in carrageenan-induced paw oedema volume at 1 to 4 mg/kg, ip administered 30 mins before carrageenan challenge measured after 2 to 4 hrs by hydroplethysmometer relative to vehicle-treated control).
Assay type: functional, organism-based
In short: as §3

| Compound | Activity |
| --- | --- |
| CCOC(=O)c1c(CSc2cc(Cl)cc(Cl)c2)[nH]c2c1cc(O)c1ccccc12 | Active |
| CCOC(=O)c1c(CSc2c(Cl)cccc2Cl)[nH]c2c1cc(O)c1ccccc12 | inactive |

These compounds were tested against T1, Polyunsaturated fatty acid 5-lipoxygenase (assay: Inhibition of human recombinant 5-LOX expressed in Escherichia coli BL21 using arachidonic acid as substrate assessed as LTB4 formation preincubated for 15 mins measured after 10 mins by HPLC analysis).
In short: as §2

| Compound | IC50 [nM] |
| --- | --- |
| CCOC(=O)c1c(CSc2ccc(Cl)c(Cl)c2)[nH]c2c1cc(O)c1ccccc12 | 930 |
| CCOC(=O)c1c(CSc2ccccc2Cl)[nH]c2c1cc(O)c1ccccc12 | 820 |
| CCOC(=O)c1c(CSc2c(C)cc(C)cc2C)[nH]c2c1cc(O)c1ccccc12 | 200 |
| CCOC(=O)c1c(CSc2cccc(Cl)c2Cl)[nH]c2c1cc(O)c1ccccc12 | > 1000 |
| CCOC(=O)c1c(CSc2ccccc2C)[nH]c2c1cc(O)c1ccccc12 | 330 |
| CCOC(=O)c1c(CSc2cc(Cl)cc(Cl)c2)[nH]c2c1cc(O)c1ccccc12 | 220 |
| CCOC(=O)c1c(CSc2c(C)cccc2C)[nH]c2c1cc(O)c1ccccc12 | > 1000 |
| CCOC(=O)c1c(CSc2ccccc2Cl)n(C)c2c1cc(O)c1ccccc12 | > 10000 |
| CCOC(=O)c1c(CSc2c(Cl)cccc2Cl)[nH]c2c1cc(O)c1ccccc12 | 170 |
| CCOC(=O)c1c(CSc2ccccc2Cl)n(C)c2c1cc(OC)c1ccccc12 | > 10000 |
| CCOC(=O)c1c(CSc2ccccc2Cl)n(CC)c2c1cc(OCC)c1ccccc12 | > 10000 |
| CCOC(=O)c1c(CSc2cc(C)cc(C)c2)[nH]c2c1cc(O)c1ccccc12 | > 1000 |
| CCOC(=O)c1c(CSc2ccccc2Cl)[nH]c2c1cc(OCC)c1ccccc12 | 2040 |
| CCOC(=O)c1c(CSc2ccccc2Cl)[nH]c2c1cc(OC)c1ccccc12 | 1740 |
| CCOC(=O)c1c(CSc2cccc(Cl)c2)[nH]c2c1cc(O)c1ccccc12 | > 1000 |

The compounds below were run against T4, Prostaglandin E synthase (Homo sapiens) (UniProt O14684) (assay: Inhibition of IL-1beta-activated m-PGES-1 in microsome of human A549 cells assessed as PGE2 formation at 10 uM preincubated for 15 mins followed by PGH2 addition measured after 1 min by RP-HPLC analysis).
T4 sequence (whole entry): T3 sequence (O14684 whole entry)
Assay type: cell-based
In short: as §4

| Compound | inhibition [%] |
| --- | --- |
| CCOC(=O)c1c(CSc2c(C)cc(C)cc2C)n(C)c2ccc(O)cc12 | 27.8 |

The compounds below were run against T4, Prostaglandin E synthase (Homo sapiens) (assay: Inhibition of IL-1beta-activated m-PGES-1 in microsome of human A549 cells assessed as remaining enzyme activity by measuring PGE2 formation at 10 uM preincubated for 15 mins followed by PGH2 addition measured after 1 min by RP-HPLC analysis).
Assay type: cell-based
In short: as §4

| Compound | Activity [%] |
| --- | --- |
| CCOC(=O)c1c(CSc2c(C)cc(C)cc2C)n(C)c2ccc(O)cc12 | 87.3 |

The compounds below were run on Mus musculus (assay: Antiinflammatory activity in ICR mouse assessed as reduction in carrageenan-induced paw oedema volume at 4 mg/kg, ip administered 30 mins before carrageenan challenge measured after 4 hrs by hydroplethysmometer).
Assay type: functional
Parameters: scale not given: the % may be the effect or the level left
In short: as §3

| Compound | Activity [%] |
| --- | --- |
| CCOC(=O)c1c(CSc2c(C)cc(C)cc2C)n(C)c2ccc(O)cc12 | 60.9 |
| CCOC(=O)c1c(CSc2c(C)cc(C)cc2C)[nH]c2c1cc(O)c1ccccc12 | 77.4 |
| CCOC(=O)c1c(CSc2cc(Cl)cc(Cl)c2)[nH]c2c1cc(O)c1ccccc12 | 60 |
| CCOC(=O)c1c(CSc2c(Cl)cccc2Cl)[nH]c2c1cc(O)c1ccccc12 | 9.1 |
